This is an account of results in ChEMBL document CHEMBL2150880, “Discovery and characterization of small molecule inhibitors of the BET family bromodomains” (J Med Chem, 2011).

The source made the active and inactive calls. The calls are words filed in the database; no cut-off is given here.

In assay [1] the test system is HepG2. Briefly: Induction of human ApoA1 gene expression in stably transfected human HepG2 cells coexpressing luciferase reporter gene at 0.001 to 10 uM after 18 hrs by luminescence assay. It counts as functional, cell-based. The procedure, abridged:
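HepG2 cells stably carrying an ApoA1 promoter–luciferase reporter were incubated 18 h with or without freshly diluted compound in 0.5% DMSO. Bright Glo reagent was then added, and luminescence was read after 10 min with substrate.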
(In general: In a reporter assay the amount or activity of a reporter protein is the signal.)

Assay [2] concerns HepG2. Briefly: Induction of human LDL-R gene expression in stably transfected human HepG2 cells coexpressing luciferase reporter gene at 0.001 to 10 uM after 18 hrs by luminescence assay. It counts as functional, cell-based. A digest of the protocol:
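Selectivity counter-screen run in parallel under the same conditions as the ApoA1 reporter: HepG2 cells stably carrying an LDL-receptor promoter–luciferase reporter, 18 h with or without compound in 0.5% DMSO, then Bright Glo luminescence read after 10 min.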

The subject of assay [3] is HepG2. The assay can be described thus: Induction of human ApoA1 gene expression in stably transfected human HepG2 cells coexpressing luciferase reporter gene after 18 hrs by luminescence assay. It counts as functional, cell-based.
The test system of assay [4] is HepG2. Briefly: Induction of human ApoA1 gene expression in stably transfected human HepG2 cells coexpressing luciferase reporter gene after 18 hrs by luminescence assay relative to control. It counts as functional.
Assay [5] addresses T1, ATPase family AAA domain-containing protein 2 (Homo sapiens, UniProt Q6PL18).
T1 sequence (Q6PL18 whole entry): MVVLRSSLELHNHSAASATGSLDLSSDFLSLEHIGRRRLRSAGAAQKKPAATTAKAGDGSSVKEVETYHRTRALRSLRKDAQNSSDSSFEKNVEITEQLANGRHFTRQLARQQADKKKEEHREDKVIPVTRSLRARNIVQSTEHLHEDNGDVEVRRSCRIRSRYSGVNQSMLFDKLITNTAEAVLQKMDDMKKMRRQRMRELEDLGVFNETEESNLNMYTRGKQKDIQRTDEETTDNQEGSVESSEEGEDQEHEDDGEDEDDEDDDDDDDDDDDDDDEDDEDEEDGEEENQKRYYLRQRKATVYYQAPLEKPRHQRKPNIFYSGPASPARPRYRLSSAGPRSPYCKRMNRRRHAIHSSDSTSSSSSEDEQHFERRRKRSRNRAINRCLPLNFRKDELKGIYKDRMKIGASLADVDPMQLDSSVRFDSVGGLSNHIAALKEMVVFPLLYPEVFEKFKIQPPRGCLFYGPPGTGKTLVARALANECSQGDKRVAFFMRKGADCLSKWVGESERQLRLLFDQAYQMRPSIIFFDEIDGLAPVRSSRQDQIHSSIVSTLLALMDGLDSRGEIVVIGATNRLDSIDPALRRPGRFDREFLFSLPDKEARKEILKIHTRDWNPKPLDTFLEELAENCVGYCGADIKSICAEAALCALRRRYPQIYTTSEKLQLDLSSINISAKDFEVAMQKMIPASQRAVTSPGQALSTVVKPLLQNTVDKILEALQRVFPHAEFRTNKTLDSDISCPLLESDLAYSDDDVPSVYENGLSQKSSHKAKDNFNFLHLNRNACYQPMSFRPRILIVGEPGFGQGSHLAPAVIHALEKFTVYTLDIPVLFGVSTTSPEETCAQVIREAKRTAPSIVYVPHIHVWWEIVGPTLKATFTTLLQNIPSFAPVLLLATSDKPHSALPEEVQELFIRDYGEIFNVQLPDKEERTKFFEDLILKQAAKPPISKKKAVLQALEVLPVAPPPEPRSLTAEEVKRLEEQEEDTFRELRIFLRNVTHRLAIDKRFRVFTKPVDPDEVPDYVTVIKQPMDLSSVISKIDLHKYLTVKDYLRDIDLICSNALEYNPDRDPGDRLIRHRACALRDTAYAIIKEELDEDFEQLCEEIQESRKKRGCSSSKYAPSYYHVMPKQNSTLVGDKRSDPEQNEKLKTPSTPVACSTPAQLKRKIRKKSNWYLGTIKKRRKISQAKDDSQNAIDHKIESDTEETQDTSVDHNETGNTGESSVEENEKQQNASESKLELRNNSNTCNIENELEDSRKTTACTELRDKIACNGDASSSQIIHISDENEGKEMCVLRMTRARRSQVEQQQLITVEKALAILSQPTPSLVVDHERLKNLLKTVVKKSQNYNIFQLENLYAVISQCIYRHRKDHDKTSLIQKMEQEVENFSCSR
Briefly: Binding affinity to ATAD2 by isothermal titration calorimetric analysis. For orientation: ITC needs no label: the signal is the heat of the interaction.

In assay [6] the test system is HepG2. The assay can be described thus: Induction of human ApoA1 gene expression in stably transfected human HepG2 cells coexpressing luciferase reporter gene at 1 uM after 18 hrs by luminescence assay relative to control. It counts as functional.
The target in a further assay is CREB-binding protein (Homo sapiens, UniProt Q92793). Briefly: Binding affinity to CREBBP by isothermal titration calorimetric analysis.
The subject of assay [7] is HepG2. The assay can be described thus: Induction of human ApoA1 protein synthesis in human HepG2 cells assessed as neosynthesised radiolabeled protein secretion after 6 hrs by SDS PAGE analysis in presence of [35S]methionine. It counts as functional, cell-based. A digest of the protocol: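 Confluent HepG2 cells were exposed to compound for 48 h in BME with 1% FCS. Compound was re-added in Met/Cys-depleted RPMI-1640 containing 35S-methionine for 6 h at 37 °C. Secreted labelled proteins were separated on 5–12% SDS-PAGE, and ApoA1 was quantified by phosphorimaging.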

Chain of CREB-binding protein (Q92793 whole entry): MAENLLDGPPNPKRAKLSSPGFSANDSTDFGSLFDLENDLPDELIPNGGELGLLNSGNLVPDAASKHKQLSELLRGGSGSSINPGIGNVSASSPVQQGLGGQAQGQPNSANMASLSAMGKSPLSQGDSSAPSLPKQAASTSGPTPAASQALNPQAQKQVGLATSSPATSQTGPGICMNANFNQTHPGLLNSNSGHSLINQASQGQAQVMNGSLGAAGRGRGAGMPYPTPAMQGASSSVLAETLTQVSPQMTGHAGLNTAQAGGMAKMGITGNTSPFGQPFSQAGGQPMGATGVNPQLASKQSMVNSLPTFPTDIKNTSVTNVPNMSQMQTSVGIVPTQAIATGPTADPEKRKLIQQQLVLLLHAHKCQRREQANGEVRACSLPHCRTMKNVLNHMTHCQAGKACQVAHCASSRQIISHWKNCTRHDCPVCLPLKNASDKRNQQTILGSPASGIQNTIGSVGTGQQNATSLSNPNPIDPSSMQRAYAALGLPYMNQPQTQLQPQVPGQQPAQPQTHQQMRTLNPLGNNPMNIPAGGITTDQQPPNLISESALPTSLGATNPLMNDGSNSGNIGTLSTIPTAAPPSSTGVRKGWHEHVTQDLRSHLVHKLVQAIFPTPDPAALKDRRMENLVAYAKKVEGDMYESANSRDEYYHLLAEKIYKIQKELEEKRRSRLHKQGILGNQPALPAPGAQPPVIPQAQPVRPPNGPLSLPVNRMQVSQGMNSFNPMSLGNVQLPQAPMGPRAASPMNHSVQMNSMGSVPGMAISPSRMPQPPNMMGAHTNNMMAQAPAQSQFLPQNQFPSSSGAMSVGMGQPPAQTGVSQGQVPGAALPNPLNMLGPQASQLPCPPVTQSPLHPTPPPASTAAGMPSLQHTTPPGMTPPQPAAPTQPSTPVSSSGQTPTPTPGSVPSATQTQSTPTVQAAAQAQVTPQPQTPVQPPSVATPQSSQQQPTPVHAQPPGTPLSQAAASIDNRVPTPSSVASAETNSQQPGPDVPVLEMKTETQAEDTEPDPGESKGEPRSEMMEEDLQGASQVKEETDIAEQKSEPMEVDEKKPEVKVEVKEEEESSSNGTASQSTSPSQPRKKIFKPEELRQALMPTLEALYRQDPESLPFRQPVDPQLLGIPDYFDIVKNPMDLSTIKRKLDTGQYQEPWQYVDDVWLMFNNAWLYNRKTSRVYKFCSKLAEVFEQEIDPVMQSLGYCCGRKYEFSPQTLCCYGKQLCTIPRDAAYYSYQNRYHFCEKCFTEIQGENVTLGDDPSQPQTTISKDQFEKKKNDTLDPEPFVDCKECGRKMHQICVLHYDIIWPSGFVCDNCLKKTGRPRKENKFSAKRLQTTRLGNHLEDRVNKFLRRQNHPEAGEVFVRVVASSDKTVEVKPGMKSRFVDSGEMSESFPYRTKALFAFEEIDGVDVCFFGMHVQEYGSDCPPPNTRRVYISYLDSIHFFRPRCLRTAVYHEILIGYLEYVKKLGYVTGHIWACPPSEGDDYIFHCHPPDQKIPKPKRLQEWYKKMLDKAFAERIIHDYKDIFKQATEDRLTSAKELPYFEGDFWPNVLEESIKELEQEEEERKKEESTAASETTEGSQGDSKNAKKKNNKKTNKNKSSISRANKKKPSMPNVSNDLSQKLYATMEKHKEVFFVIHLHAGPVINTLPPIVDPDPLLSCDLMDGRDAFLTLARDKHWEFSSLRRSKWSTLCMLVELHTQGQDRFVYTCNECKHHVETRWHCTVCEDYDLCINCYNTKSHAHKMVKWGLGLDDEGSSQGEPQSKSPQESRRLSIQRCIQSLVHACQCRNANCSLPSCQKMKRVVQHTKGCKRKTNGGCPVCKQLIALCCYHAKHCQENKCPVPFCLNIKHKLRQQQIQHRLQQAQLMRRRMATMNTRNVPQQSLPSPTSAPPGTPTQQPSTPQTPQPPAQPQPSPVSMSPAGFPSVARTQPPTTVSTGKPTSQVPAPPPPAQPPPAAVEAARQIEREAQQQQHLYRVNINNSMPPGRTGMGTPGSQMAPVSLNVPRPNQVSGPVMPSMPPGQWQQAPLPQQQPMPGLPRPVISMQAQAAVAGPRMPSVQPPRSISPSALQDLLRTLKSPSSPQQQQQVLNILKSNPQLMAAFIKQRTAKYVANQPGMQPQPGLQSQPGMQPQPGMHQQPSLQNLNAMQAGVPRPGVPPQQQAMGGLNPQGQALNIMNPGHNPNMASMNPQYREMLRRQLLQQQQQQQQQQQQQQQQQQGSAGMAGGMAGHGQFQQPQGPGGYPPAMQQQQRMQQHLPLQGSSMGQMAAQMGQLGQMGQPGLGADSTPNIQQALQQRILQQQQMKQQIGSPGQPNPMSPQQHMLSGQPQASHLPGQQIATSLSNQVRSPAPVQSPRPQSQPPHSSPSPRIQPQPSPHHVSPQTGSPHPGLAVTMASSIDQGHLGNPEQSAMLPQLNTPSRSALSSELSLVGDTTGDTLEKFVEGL

Consider `CCNC(=O)C[C@H]1N=C(c2ccc(Cl)cc2)c2cc(OC)ccc2-n2c(C)nnc21`, for which the result in the assay with HepG2 [1] and in the assay with HepG2 [2] was inactive.
Usually EC50 stands for the concentration giving half of the maximal effect. A low value points to a more potent agent. One may read the Kd as the constant that tells how readily two partners part at equilibrium. `Cc1nnc2n1-c1ccccc1C(c1ccccc1)=NC2NC(=O)OCc1ccccc1` (configuration not stated): in the assay on HepG2 [3], the Activity entry was “Dose-dependent effect”. For the same compound, it took 0.44 µM to reach a half-maximal effect with HepG2 [3] (HepG2, 18 h) (EC50). Further, the result with HepG2 [2] was inactive. Further, the “fold change (FC)” value amounted to 4.5 with HepG2 [4] and 3 in the assay with HepG2 [6]. The Kd (in assay [5]; at CREB-binding protein) was over 50 µM in each case.
As to `CCNC(=O)C[C@@H]1N=C(c2ccc(Cl)cc2)c2cc(OC)ccc2-n2c(C)nnc21`, the Activity entry in the assay on HepG2 [3] was “Dose-dependent effect”. Also, the outcome in the assay with HepG2 [2] was inactive. The outcome in the assay on HepG2 [7] was Active.
